# Screens deposited in PubChem by Johns Hopkins Ion Channel Center.
# TRPC6 activator = activators of mouse TRPC6 channel. Q61143. HEK293-TRPC6 membrane potential dye fluorescence; hits give high values. B-score at 10 µM. hit rate 0.13% among 310,000. AID 2550;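 active = B-score of the integrated fluorescence ratio above library mean plus 3 SD, and starting fluorescence ratio within library mean plus 5 SD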;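 also: higher score means more depolarization so channel activation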
# Kir21 inh = blocks the mouse Kir2.1 inward-rectifier potassium channel; P35561; HEK293-Kir2.1, FluxOR thallium flux fluorescence; hits give low values; B-score at 10 µM; hit rate 0.85% among 310,000; AID 1672;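 active = fluorescence ratio B-score at or below minus 3 SD of library scores, with starting-brightness B-score within 2 SD, cut at about -4.2 in these data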;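 also: channel flux triggered by added potassium and thallium sulfate stimulus; B-score of peak minus minimum fluorescence over baseline after thallium stimulus; more negative B-score means stronger Kir2.1 block with less thallium influx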
# TRPC4 potent = TRPC4 (mouse) allosteric potentiation | hit rate 0.42% among 310,000 | Q9QUQ5 | HEK293 TRPC4beta/mu-opioid, DAMGO EC20, Fluo-4 Ca2+ flux; hits give high values | AID 2227 | B-score at 10 µM;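 active = B-score of calcium response area above 5 SD of library B-scores, with initial fluorescence ratio within 5 SD of library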;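 also: B-score of integrated fluorescence ratio over time as area under calcium response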
# Target sequence (Q9QUQ5 whole entry, looked up): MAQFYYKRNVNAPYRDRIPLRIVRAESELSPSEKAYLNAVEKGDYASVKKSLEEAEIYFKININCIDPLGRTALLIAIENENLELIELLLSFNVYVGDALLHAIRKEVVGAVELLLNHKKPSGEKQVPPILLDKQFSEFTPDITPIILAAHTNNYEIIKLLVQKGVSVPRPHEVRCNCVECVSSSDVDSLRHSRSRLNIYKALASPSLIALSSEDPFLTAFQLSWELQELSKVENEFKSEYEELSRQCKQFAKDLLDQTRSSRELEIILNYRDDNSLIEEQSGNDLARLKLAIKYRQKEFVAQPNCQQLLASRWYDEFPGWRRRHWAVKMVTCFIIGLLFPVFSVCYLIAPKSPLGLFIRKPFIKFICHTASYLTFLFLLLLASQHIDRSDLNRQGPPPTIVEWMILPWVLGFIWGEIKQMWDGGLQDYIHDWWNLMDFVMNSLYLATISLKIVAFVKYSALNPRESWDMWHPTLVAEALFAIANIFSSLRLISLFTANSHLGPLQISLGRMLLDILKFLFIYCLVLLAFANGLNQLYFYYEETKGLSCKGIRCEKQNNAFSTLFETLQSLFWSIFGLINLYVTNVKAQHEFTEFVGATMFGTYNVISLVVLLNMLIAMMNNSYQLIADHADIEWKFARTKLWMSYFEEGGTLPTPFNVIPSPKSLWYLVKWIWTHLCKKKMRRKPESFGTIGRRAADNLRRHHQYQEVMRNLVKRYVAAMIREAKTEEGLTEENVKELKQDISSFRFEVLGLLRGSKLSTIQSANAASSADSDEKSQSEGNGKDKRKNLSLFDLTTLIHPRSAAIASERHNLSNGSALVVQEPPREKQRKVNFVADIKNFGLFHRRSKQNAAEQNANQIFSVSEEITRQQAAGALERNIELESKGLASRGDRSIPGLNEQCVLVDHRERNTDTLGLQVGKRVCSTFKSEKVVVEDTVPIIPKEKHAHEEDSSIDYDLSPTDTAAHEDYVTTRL
# TRPC4 act = opens the mouse TRPC4 cation channel. B-score at 10 µM. HEK293 TRPC4beta/mu-opioid, Fluo4 calcium fluorescence; hits give high values. hit rate 0.49% among 310,000. Q9QUQ5. AID 2237;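 active = B-score above 5 SD of library B-scores, and initial fluorescence ratio not above library mean plus 5 SD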;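 also: positive B-score marks a calcium rise read as TRPC4 activation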
#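 Incubation: 45 min room-temperature Fluo4 loading, 110 s read / System: HEK293 cells stably co-expressing mouse TRPC4beta and mu-opioid receptor / Signal: Fluo4 fluorescence, kinetic / Control set: buffer (low) and maximal DAMGO (high) / Measure: integrated baseline-normalised fluorescence ratio, converted to per-well B score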
# TRPC4 inh = inhibitors of mouse TRPC4 channel; HEK293 TRPC4beta/mu-opioid, DAMGO-evoked Fluo4 calcium flux; hits give low values; B-score at 10 µM; hit rate 0.39% among 300,000;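 active = B-score over 3 SD under the library average, no early fluorescence shift, positive overall ratio signal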
#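 Test system – stable TRPC4beta/mu-opioid receptor HEK293 cells · Probe or stimulus – DAMGO, a submaximal dose followed by a maximal one · Dosing – one concentration per compound · Signal – Fluo4 calcium fluorescence by kinetic imaging, 5 s 1 Hz baseline · Evaluation – per-well B score of integrated baseline-normalized Fluo4 ratio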
# TRPC6 inhibitor = blocks the mouse TRPC6 cation channel; Q61143; HEK293-TRPC6, membrane potential dye, ACh-evoked depolarization; hits give low values; B-score at 10 µM; hit rate 1.1% among 310,000;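 active = B-score under library mean minus 3 SD, initial fluorescence not abnormally high, positive integrated signal ratio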;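 also: B-score derived from integrated fluorescence ratio over the kinetic read; more negative B-score means stronger inhibition of depolarization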
# TRPC4 sel inh 2 = mouse TRPC4 off-target activity of TRPC6 inhibitors, second screen; shares compounds with TRPC6 inhibitor; HEK293 TRPC4/MOR, membrane potential dye fluorescence; channel activated by saturating DAMGO dose; inhibition, % at 10 µM; hit rate 42% among 920;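 active = compounds whose fluorescence signal differed from control wells by over 3 SD, either direction, in both duplicate plates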
# TRPC4 spec = tests whether TRPC6 inhibitors also affect mouse TRPC4; shares compounds with TRPC6 inhibitor; HEK293 TRPC4/mu-opioid, membrane potential fluorescence; activity change, negative = inhibition, % at 10 µM; hit rate 61% among 920; AID 2777;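 active = rise or fall in signal beyond 3 SD of buffer-only wells in both replicate plates, either sign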;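 also: integrated kinetic ratio of fluorescence range over baseline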
# HEK293 MPD ctr 2-1 = second check of TRPC6 inhibitor effects in parental HEK293 cells. shares compounds with TRPC6 inhibitor. parental HEK293 membrane potential dye fluorescence; maximal acetylcholine challenge after compound addition. signal change vs control, % at 10 µM. hit rate 31% among 920. AID 2779;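 active = membrane potential signal moving either way by over 3 SD of the maximum-effect control, in both duplicate plates, meaning non-specific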
# HEK293 MPD ctr-1 = checks TRPC6 inhibitor effects in parental HEK293 cells; shares compounds with TRPC6 inhibitor; parental HEK293 membrane potential dye fluorescence; membrane potential signal change, % at 10 µM; hit rate 60% among 920; AID 2780;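 active = membrane potential signal shifting up or down by more than 3 SD of buffer-only wells, on both duplicate plates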
# HEK293 MPD ctr-2 = counter-screen for TRPC6 modulators: effect in parental HEK293 cells; shares compounds with TRPC6 inhibitor; membrane potential dye fluorescence; membrane potential signal change, % at 10 µM; hit rate 51% among 2,400; AID 488924;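 active = membrane potential signal moves up or down beyond 5 SD from buffer-only wells, on both duplicate plates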
# HEK293 MPD ctr 2-2 = parental HEK293 nonspecific activity of TRPC6 modulators, second screen; shares compounds with TRPC6 inhibitor; membrane potential dye fluorescence; after compound, maximal acetylcholine stimulation; inhibition, % at 10 µM; hit rate 14% among 2,400; AID 488926;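 active = membrane potential signal drops by more than 5 SD from the mean control signal, in both duplicate plates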;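 also: plate controls were acetylcholine ECmax control wells for no effect and buffer only wells for full effect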
# TRPC4 ctr mod = mouse TRPC4 off-target activity of TRPC6 modulators. percent change from control (negative = decrease, positive = increase), % at 10 µM. HEK293 TRPC4/mu-opioid, membrane potential fluorescence. AID 488927. shares compounds with TRPC6 inhibitor. hit rate 69% among 2,400;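 active = membrane potential signal moved up or down beyond 5 SD of buffer control wells, in both duplicate plates, actives on both sides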;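 also: plate controls were assay buffer wells for no effect and DAMGO maximal-effect wells for full effect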
# TRPC4 ctr inh 2 = second selectivity test of TRPC6 modulators against mouse TRPC4; hit rate 55% among 2,400; HEK293 TRPC4/mu-opioid, membrane potential dye fluorescence; stimulated with maximal-effect DAMGO; inhibition, % at 10 µM; shares compounds with TRPC6 inhibitor;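 active = drop in membrane potential signal beyond 5 SD of the control wells in both duplicate plates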;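 also: TRPC4 counter screen for TRPC6 hits run under conditions tuned for TRPC6 not TRPC4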
# TRPC6 inh conf = mouse TRPC6 inhibitor confirmation; shares compounds with TRPC6 inhibitor; HEK293-TRPC6, membrane potential dye, ACh-evoked depolarization; inhibition, % at 10 µM; hit rate 43% among 3,300; AID 488960;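 active = fluorescence ratio falls more than 5 SD below the full-stimulation control mean, in both duplicate runs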;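 also: integrated fluorescence ratio of peak minus minimum over baseline after agonist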
# TRPC6 act confirm = mouse TRPC6 activator confirmation; shares compounds with TRPC6 inhibitor; HEK293-TRPC6 membrane potential dye fluorescence, FDSS; activation, % at 10 µM; hit rate 11% among 2,800; AID 488961;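 active = ratio signal rise beyond 5 SD above unstimulated control wells' mean, seen in both duplicate runs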;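 also: plate controls were buffer EC0 wells for no effect and acetylcholine ECmax response for full effect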
# Numbers without * were called inactive; i = inactive; nt = no result given; ! = not confirmed by another sample. Rows were chosen to be rich in hits. Some 2.9% of all compounds tested hit in one or more screens of this group.
SMILES,TRPC6 activator,Kir21 inh,TRPC4 potent,TRPC4 act,TRPC4 inh,TRPC6 inhibitor,HEK293 MPD ctr-2,HEK293 MPD ctr 2-2,TRPC4 ctr mod,TRPC4 ctr inh 2,TRPC6 inh conf,TRPC6 act confirm,others
CCOC(=O)Nc1ccc2c(c1)OCO2,i,-2.1,i,i,i,-5.6*,i,i,i,i,i,i,
O=[N+]([O-])c1nn(-c2ccccc2)n(O)c1=NC1CCN(Cc2ccccc2)CC1,i,-0.86,i,i,i,i,nt,nt,nt,nt,nt,nt,
O=C(NC1CC2CCC(C1)N2Cc1ccco1)c1ccccc1 (centres undefined),i,0.37,i,i,i,i,nt,nt,nt,nt,nt,nt,
CCOC(=O)C1(CC2CC2)CCN(Cc2cn[nH]c2-c2cccc(F)c2)CC1,i,-0.2,i,i,i,i,nt,nt,nt,nt,nt,nt,
NS(=O)(=O)c1ccc(NC(=S)NCc2ccc3c(c2)OCO3)cc1,i,0.31,i,i,i,-6.8*,i,i,i,i,i,i,
CCOC(=O)c1ccc(NC(=S)N2CCC(O)CC2)cc1,i,-0.8,i,i,i,i,nt,nt,nt,nt,nt,nt,
CCOC(=O)c1c(NC(=O)c2c(C(=O)O)cccc2[N+](=O)[O-])sc2c1CCCC2,30*,1.4,i,i,i,i,194%*,i,31%*,i,i,116%*,
Cn1cccc1/C=C1\CC(C(C)(C)C)C/C(=C\c2cccn2C)C1=O (centres undefined),30*,-7.3,i,i,i,i,182%*,i,i,i,i,i,
O=C(Nc1cccc(S(=O)(=O)C(F)F)c1)c1ccc(Cl)c(S(=O)(=O)N2CCOCC2)c1,i,-0.1,i,i,i,-6.1*,i,i,i,i,i,i,
Cc1ccc(C)c2c(N)c3c(nc12)CCCCC3 (tested in a mixture with another compound),i,-0.26,i,i,-7*,-5.8*,-118%*,i,-22%*,i,i,i,
Cn1c(=O)[nH]c(=O)c2c1nc(SCCN1CCCCC1)n2Cc1ccccc1,i,-0.17,i,i,i,i,nt,nt,nt,nt,nt,nt,
